Test results reported in PubChem BioAssay AID488948 (Broad Institute, 2010).
Inconclusive results are not listed. Active and inactive are the calls of the source.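 Rule for the calls: active = compounds raising caspase signal whose fitted AC50 is at or under a set limit scaled from top dose; inconclusive = flat fit at middling activation, or poor curve fit; inactive = the rest.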

How the values were obtained:
[1] = caspase-3/7 activation in unprimed MEWO cells, dose response, counter-screen for Bcl2-A1 inhibitor project, cell-based, caspase-Glo luminescence, dry powder (AID 488948); conditions: MEWO unprimed cells, caspase-3/7 Glo luminescence, 3 h, hits give high values
Procedure, shortened: (§1)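 Assay system: unprimed MEWO cells expressing A1, no BIM or tBID priming / Input: 2500 cells/well / Technique: CaspaseGlo luminescence after 1 h at room temperature / Dosing: compound added by pin transfer, day after plating / Incubation: 3 h compound at 37 °C, 1 h CaspaseGlo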

[2] = test system: MEWO unprimed cells, caspase-3/7 Glo luminescence, 3 h; assay: as above
Procedure, shortened: as §1

**Q.** With Cn1c(=NC(=O)CCl)sc2ccccc21 as the compound, how does the max caspase activation ([1]; at 0.068 µM) read?
**A.** -1.67% (inactive)

**Q.** With Cc1c(CCOC(=O)c2ccc(N3CCOCC3)c([N+](=O)[O-])c2)sc[n+]1CC#N as the compound, how does the AC50 [2] read?
**A.** > 100 µM (inactive)

**Q.** Which max caspase activation ([1]; at 0.068 µM) does the source give for CCc1nnc(NC(=O)c2nc(S(=O)(=O)Cc3ccccc3)ncc2Cl)s1 here?
**A.** -1.73% (inactive)

**Q.** With C/C1=C/C(=O)O[C@@H]2C[C@@H](CC[C@H](C)/C=C\CC1)O[C@@](O)(C1CSC(=O)N1)C2 (some centres undefined) as the compound, how does the max caspase activation ([1]; at 46 µM) read?
**A.** 1.79% (inactive)

**Q.** For CCSc1nnc(NC(=O)c2nc(S(=O)(=O)Cc3ccc(F)cc3)ncc2Cl)s1, which max caspase activation ([1]; at 150 µM) is on record?
**A.** -5.59% (inactive)

**Q.** For Nc1nc(F)nc2c1ncn2[C@@H]1O[C@H](CO)[C@@H](O)[C@H]1O, which max caspase activation ([1]; at 0.1 µM) is on record?
**A.** 2.46% (inactive)

**Q.** Which max caspase activation ([1]; at 100 µM) does the source give for Cc1ccc(Sc2c([N+](=O)[O-])c(=O)n(C)c3ccccc23)cc1 here?
**A.** 3.9% (inactive)

**Q.** For Cc1cc(C(=O)CCl)c(C)n1CCc1ccc(Cl)cc1, which AC50 [2] is on record?
**A.** 18.4 µM

**Q.** Which max caspase activation ([1]; at 9 µM) does the source give for COc1cc(/C=C(/C#N)c2nc3ccccc3[nH]2)ccc1OCC(=O)Nc1ccccc1C(C)C here?
**A.** 2.17% (inactive)

**Q.** Which AC50 [2] does the source give for COc1ccc(N(C(=O)CCl)C(C(=O)NCCc2ccccc2)c2cccs2)cc1Cl (centres undefined) here?
**A.** 15.6 µM

**Q.** With O=C(CCl)N=c1sccn1Cc1ccccc1Cl as the compound, how does the AC50 [2] read?
**A.** > 150 µM (inactive)

**Q.** Which max caspase activation ([1]; at 150 µM) does the source give for CC(C)(C)n1nc(-c2ccc(Cl)cc2)c2c(N)ncnc21 here?
**A.** 4.52% (inactive)

**Q.** Which max caspase activation ([1]; at 100 µM) does the source give for Cc1ccc(CS(=O)(=O)c2ncc(Cl)c(C(=O)Nc3nnc(C(C)C)s3)n2)cc1 here?
**A.** -3.83% (inactive)

**Q.** Which max caspase activation ([1]; at 150 µM) does the source give for Cc1cccc(CS(=O)(=O)c2ncc(Cl)c(C(=O)Nc3nnc(C(C)C)s3)n2)c1 here?
**A.** -3.23% (inactive)

**Q.** For COc1cccc(C(=O)C(C#N)=C(SC)SC)c1, which max caspase activation ([1]; at 150 µM) is on record?
**A.** -3.79% (inactive)

**Q.** With C=C1[C@@H](C)[C@H]2[C@H](Cc3ccccc3)NC(=O)[C@]23OC(=O)/C=C\[C@H](O)CCC[C@@H](C)C/C=C/[C@H]3[C@@H]1O as the compound, how does the max caspase activation ([1]; at 2.6 µM) read?
**A.** 2.11% (inactive)

**Q.** For O=C(Oc1cccc(/C=N/Nc2nc(Nc3ccccc3)nc(N3CCOCC3)n2)c1)c1ccco1, which max caspase activation ([1]; at 68 µM) is on record?
**A.** 2.05% (inactive)

**Q.** Which AC50 [2] does the source give for CCOC(=O)CSC1=N/C(=C/c2ccc(-n3cncn3)cc2)C(=O)N1C(C)=O here?
**A.** > 150 µM (inactive)

**Q.** With CC(=O)N[C@H]1[C@H](O[C@H]2CC[C@@]3(C)C(CC[C@]4(C)C3CC=C3[C@@H]5CC(C)(C)CC[C@]5(C(=O)OC5OCC(O)C(O)C5O)C(O)C[C@]34C)C2(C)C)O[C@H](COC2OCC(O)C(OC3OCC(O)C(O)C3O)C2O)[C@@H](O[C@@H]2O[C@@H](C)[C@H](O)[C@@H](O)[C@H]2O[C@@H]2O[C@@H](C)[C@H](O)[C@@H](O)[C@H]2O)[C@@H]1O (some centres undefined) as the compound, how does the max caspase activation ([1]; at 135 µM) read?
**A.** -2.6% (inactive)
